Assay results: ChEMBL document CHEMBL1135789, “Novel structures derived from 2-[[(2-pyridyl)methyl]thio]-1H-benzimidazole as anti-Helicobacter pylori agents, Part 2” (J Med Chem, 2002)
Converted amounts (≈) assume the structure as drawn.

Key:
Mus musculus [1] = assay: Maximum plasma concentration (Cmax) after oral dosing by gavage needle at 30 mg/kg in C57BL/6NTac female mice; Not checked; assay type: ADME, organism-based; design: dose 30 mg/kg, route oral; settings: in vivo
In short: (§1)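 Single oral gavage dose of 30 mg/kg in 85:15 0.5% aqueous hydroxypropylmethylcellulose:PEG-400, given to female C57BL/6NTac mice (6 weeks, 20 g). Plasma was diluted with MeCN to remove proteins, and the parent compound was quantified by LC-MS in single ion recording mode against calibration curves (LLOQ 10-50 ng/mL).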

Helicobacter pylori [2] = assay: Minimum inhibitory concentration against Helicobacter pylori (Helicobacter pylori) ARHp strain 115; assay type: functional
In short: (§2)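 Broth microdilution with two-fold serial dilutions in Brucella broth plus 5% (v/v) heat-inactivated FCS. Strains were pre-grown microaerophilically (5% O2, 10% CO2, 85% N2) on blood agar at 37 °C and passaged twice. The inoculum was a final 10^7 cells/mL.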

Mus musculus [3] = assay: AUC (area under curve) after oral dosing by gavage needle at 30 mg/kg in C57BL/6NTac female mice; Not checked; assay type: ADME, organism-based, Plasma; design: dose 30 mg/kg, route oral; settings: in vivo; in short: as §1
Helicobacter pylori [4] = assay: Minimum inhibitory concentration against Helicobacter pylori (Helicobacter pylori) ARHp strain 81; assay type: functional; in short: as §2
Helicobacter pylori [5] = assay: Minimum inhibitory concentration against Helicobacter pylori (Helicobacter pylori) ARHp strain 206; assay type: functional; in short: as §2
Helicobacter pylori [6] = assay: Minimum inhibitory concentration against Helicobacter pylori (Helicobacter pylori) ARHp strain 80; assay type: functional; in short: as §2
Helicobacter pylori [7] = assay: Minimum bacterial concentration (MBC) at which maximum growth inhibition against Helicobacter pylori has occurred; assay type: functional
In short: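 Strain ARHp206. Aliquots from microdilution wells showing no growth were plated on trypticase soy agar with 5% sheep blood. The MBC was judged by visual inspection as the concentration giving maximum growth inhibition.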

Mus musculus [8] = assay: AUC (area under curve) after oral dosing by gavage needle at 30 mg/kg in C57BL/6NTac female mice; assay type: ADME, organism-based, Plasma; design: dose 30 mg/kg, route oral; settings: in vivo; in short: as §1
[9] = Maximum plasma concentration (Cmax) after oral dosing by gavage needle at 30 mg/kg in C57BL/6NTac female mice; assay type: ADME, organism-based; design: dose 30 mg/kg, route oral; settings: mouse; in short: as §1
Mus musculus [10] = assay: Maximum plasma concentration (Cmax) after oral dosing by gavage needle at 30 mg/kg in C57BL/6NTac female mice; Not detected; assay type: ADME, organism-based; design: dose 30 mg/kg, route oral; settings: in vivo; in short: as §1
Mus musculus [11] = assay: AUC (area under curve) after oral dosing by gavage needle at 30 mg/kg in C57BL/6NTac female mice; Not detected; assay type: ADME, organism-based, Plasma; design: dose 30 mg/kg, route oral; settings: in vivo; in short: as §1

Compound	Cmax (Mus musculus [1])	MIC (Helicobacter pylori [2])	AUC (Mus musculus [3])	MIC (Helicobacter pylori [4])	MIC (Helicobacter pylori [5])	MIC (Helicobacter pylori [6])	MBC (Helicobacter pylori [7])	AUC (Mus musculus [8])	Cmax [9]	Cmax (Mus musculus [10])	AUC (Mus musculus [11])
Cc1c(CSc2nc3ccccc3[nH]2)cccc1SCCNS(=O)(=O)c1cccc2cccnc12	Not checked	4 mg/L (≈ 7.68 µM)	Not checked	8 mg/L (≈ 15.4 µM)	8 mg/L (≈ 15.4 µM)	4 mg/L (≈ 7.68 µM)	> 8 mg/L				
Cc1c(CSc2nc3ccccc3[nH]2)cccc1SCCNC(=O)Nc1ccccc1		0.5 mg/L (≈ 1.11 µM)		0.5 mg/L (≈ 1.11 µM)	0.5 mg/L (≈ 1.11 µM)	0.5 mg/L (≈ 1.11 µM)	8 mg/L (≈ 17.8 µM)	0.283 µg·h/mL	0.14 µg/mL		
Cc1c(CSc2nc3ccccc3[nH]2)cccc1SCCO	Not checked	1 mg/L (≈ 3.03 µM)	Not checked	1 mg/L (≈ 3.03 µM)	1 mg/L (≈ 3.03 µM)	1 mg/L (≈ 3.03 µM)	> 8 mg/L				
COc1cccc(NC(=O)OCCSc2cccc(CSc3nc4ccccc4[nH]3)c2C)c1		0.25 mg/L (≈ 0.521 µM)		0.5 mg/L (≈ 1.04 µM)	0.5 mg/L (≈ 1.04 µM)	0.25 mg/L (≈ 0.521 µM)	8 mg/L (≈ 16.7 µM)	1.63 µg·h/mL	0.797 µg/mL		
Cc1c(CSc2nc3ccccc3[nH]2)cccc1SCC(=O)NCc1cccs1		0.5 mg/L (≈ 1.14 µM)		1 mg/L (≈ 2.27 µM)	1 mg/L (≈ 2.27 µM)	0.5 mg/L (≈ 1.14 µM)	8 mg/L (≈ 18.2 µM)			Not detected	Not detected
Cc1c(CSc2nccs2)cccc1SCCOC(=O)Nc1ccccc1		0.5 mg/L (≈ 1.2 µM)		0.5 mg/L (≈ 1.2 µM)	0.5 mg/L (≈ 1.2 µM)	0.5 mg/L (≈ 1.2 µM)	8 mg/L (≈ 19.2 µM)	0.099 µg·h/mL	0.074 µg/mL		
Cc1c(CSc2ccncc2)cccc1SCCOC(=O)Nc1ccccc1	Not checked	0.25 mg/L (≈ 0.609 µM)	Not checked	0.5 mg/L (≈ 1.22 µM)	0.5 mg/L (≈ 1.22 µM)	0.25 mg/L (≈ 0.609 µM)	8 mg/L (≈ 19.5 µM)				
Cc1c(CSc2nc3ccccc3[nH]2)cccc1SCC(=O)N1CCCCC1		0.25 mg/L (≈ 0.607 µM)		0.5 mg/L (≈ 1.21 µM)	0.5 mg/L (≈ 1.21 µM)	0.25 mg/L (≈ 0.607 µM)	> 8 mg/L	0.135 µg·h/mL	0.057 µg/mL		
Cc1c(CSc2nc3ccccc3[nH]2)cccc1SCCN	Not checked	4 mg/L (≈ 12.1 µM)	Not checked	8 mg/L (≈ 24.3 µM)	8 mg/L (≈ 24.3 µM)	4 mg/L (≈ 12.1 µM)	> 8 mg/L				
Cc1c(CSc2nc3ccccc3[nH]2)cccc1SCC(=O)O	Not checked	> 16 mg/L	Not checked	> 16 mg/L	> 16 mg/L	> 16 mg/L	> 8 mg/L				
Cc1c(CSc2nc3ccccc3[nH]2)cccc1SCC(=O)NCc1ccccc1		1 mg/L (≈ 2.31 µM)		1 mg/L (≈ 2.31 µM)	1 mg/L (≈ 2.31 µM)	1 mg/L (≈ 2.31 µM)	1 mg/L (≈ 2.31 µM)			Not detected	Not detected
Cc1c(CSc2nc3ccccc3[nH]2)cccc1SCCOC(=O)Nc1ccc(F)c(F)c1		0.25 mg/L (≈ 0.515 µM)		0.5 mg/L (≈ 1.03 µM)	0.5 mg/L (≈ 1.03 µM)	0.25 mg/L (≈ 0.515 µM)	8 mg/L (≈ 16.5 µM)	1.13 µg·h/mL	0.398 µg/mL		
Cc1c(CSc2nc3ccccc3[nH]2)cccc1SCCOC(=O)Nc1ccccc1		0.5 mg/L (≈ 1.11 µM)		0.5 mg/L (≈ 1.11 µM)	0.5 mg/L (≈ 1.11 µM)	0.5 mg/L (≈ 1.11 µM)	1 mg/L (≈ 2.22 µM)	2.07 µg·h/mL	0.906 µg/mL		
Cc1c(CSc2nc3ccccc3[nH]2)cccc1SCCNC(=O)c1cnccn1		0.25 mg/L (≈ 0.574 µM)		0.5 mg/L (≈ 1.15 µM)	0.5 mg/L (≈ 1.15 µM)	0.25 mg/L (≈ 0.574 µM)	> 8 mg/L	0.271 µg·h/mL	0.471 µg/mL		
Cc1c(CSc2nc3ccccc3[nH]2)cccc1SCCOC(=O)Nc1ccc(N(C)C)cc1		0.5 mg/L (≈ 1.01 µM)		1 mg/L (≈ 2.03 µM)	1 mg/L (≈ 2.03 µM)	0.5 mg/L (≈ 1.01 µM)	> 8 mg/L	0.299 µg·h/mL	0.331 µg/mL		
CC1(C)S[C@@H]2[C@H](NC(=O)[C@H](N)c3ccc(O)cc3)C(=O)N2[C@H]1C(=O)O [AMOXICILLIN]	Not checked	0.06 mg/L (≈ 0.164 µM)	Not checked	0.06 mg/L (≈ 0.164 µM)	0.12 mg/L (≈ 0.328 µM)	0.06 mg/L (≈ 0.164 µM)					
CC[C@H]1OC(=O)[C@H](C)[C@@H](O[C@H]2C[C@@](C)(OC)[C@@H](O)[C@H](C)O2)[C@H](C)[C@@H](O[C@@H]2O[C@H](C)C[C@H](N(C)C)[C@H]2O)[C@](C)(OC)C[C@@H](C)C(=O)[C@H](C)[C@@H](O)[C@]1(C)O [CLARITHROMYCIN]		< 0.06 mg/L		< 0.06 mg/L	< 0.06 mg/L	< 0.06 mg/L		1.77 µg·h/mL	1 µg/mL		
Cc1ncc([N+](=O)[O-])n1CCO [METRONIDAZOLE]	Not checked	1 mg/L (≈ 5.84 µM)	Not checked	1 mg/L (≈ 5.84 µM)	1 mg/L (≈ 5.84 µM)	8 mg/L (≈ 46.7 µM)					
CN(C)[C@@H]1C(O)=C(C(N)=O)C(=O)[C@@]2(O)C(O)=C3C(=O)c4c(O)cccc4[C@@](C)(O)[C@H]3C[C@@H]12 [TETRACYCLINE]		1 mg/L (≈ 2.25 µM)		1 mg/L (≈ 2.25 µM)	1 mg/L (≈ 2.25 µM)	1 mg/L (≈ 2.25 µM)					
